Mcl1-Noxa inh – disrupts binding of human Mcl-1 to Noxa peptide | TR-FRET Mcl-1/Noxa peptide binding, 2 h | Q07820 | 220,000 tested, 1.5% active | inhibition, % at 21.7 µM | AID 1022;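 active = compounds that cut the protein-peptide binding signal by more than 50% relative to plate controls in a single-dose test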;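 also: His-tagged Mcl-1 with rhodamine Noxa BH3 peptide and terbium anti-His antibody; 0% = Mcl-1 plus Noxa peptide wells and 100% = peptide-only wells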
Target sequence (Q07820 whole entry, looked up): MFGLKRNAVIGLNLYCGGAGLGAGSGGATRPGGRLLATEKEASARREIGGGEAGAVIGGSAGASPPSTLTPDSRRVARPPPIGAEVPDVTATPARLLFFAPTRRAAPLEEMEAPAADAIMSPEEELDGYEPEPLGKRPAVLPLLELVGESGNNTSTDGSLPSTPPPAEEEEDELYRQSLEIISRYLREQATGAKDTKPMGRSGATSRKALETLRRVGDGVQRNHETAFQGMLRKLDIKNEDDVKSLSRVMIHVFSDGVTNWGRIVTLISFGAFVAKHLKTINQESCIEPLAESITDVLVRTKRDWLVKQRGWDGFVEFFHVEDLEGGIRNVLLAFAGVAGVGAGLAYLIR
Mcl1-Bid inh – Mcl-1/Bid interaction inhibition; Q07820; TR-FRET Mcl-1/Bid-Dy647 peptide binding, 1536-well; inhibition, % at 21.7 µM; 220,000 tested, 0.97% active;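 active = compounds that cut the binding signal by more than half at the single screening dose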;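 also: His-tagged Mcl-1 with europium anti-His antibody binding Bid BH3 peptide; 0% = Mcl-1 plus peptide wells and 100% = peptide-only wells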
Bim-Mcl-1 – human Bim-Mcl-1 interaction inhibition; Q07820; Bead-based flow cytometry, Bim peptide-Mcl-1 binding; inhibition, % at 10 µM; 190,000 tested, 0.1% active; in the data active = inhibition above about 40%;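 also: 0% = no compound tracer wells and 100% = peptide blocker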
Biofilm kill mix – mixtures killing C. albicans biofilm | C. albicans biofilm persisters + clotrimazole, fluorescence viability; primary screen in compound mixtures of four per well | 120,000 tested, 0.02% active | inhibition, % at 7.6 µM;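 active = inhibition above 30.3% in the primary screen of four-compound pools, then above 30% when the compound was retested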;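 also: compounds exposed to preformed 24 h biofilms for 48 h; 0% = untreated biofilm control and 100% = clotrimazole plus chlorhexidine kill blank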
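Test system: C. albicans biofilms. Buffer or medium: RPMI/MOPS medium, pH 7.0. Timing: 48 h compound exposure at 37 °C. Technique: Alamar Blue fluorescence. Evaluation: percent inhibition of biofilm viability.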
Arbovirus anti – blocks arbovirus infection. arbovirus infection cell-based antiviral screen. inhibition, % at 10 µM. 200,000 tested, 0.37% active; in the data active = inhibition above about 30%
m-calpain inh – calpain II (pig) inhibition; inhibition, % at 16 µM; AID 1236; 220,000 tested, 0.37% active; purified calpain II, fluorogenic peptide substrate, 30 min;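 active = inhibition above about 50%, limit read from the data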
The depositor's hits bear a star. Sampled rows, rich in hits. Any-hit rate of the full collection: about 2.8%.

O=C1c2ccccc2C(Nc2ccc(S(=O)(=O)N3CCCCC3)cc2)N1c1ccccn1 (stereo not drawn) was read as Arbovirus anti 32*.
For Cc1ccccc1Nc1nnc(SCC(=O)NCc2ccco2)s1 the results were Mcl1-Noxa inh 61*, Mcl1-Bid inh -21, Bim-Mcl-1 -3, Arbovirus anti -6 and m-calpain inh -114.
`CC(=O)Nc1ccc2cc3ccc(NC(C)=O)cc3nc2c1` gave Mcl1-Noxa inh 59*, Mcl1-Bid inh 1, Biofilm kill mix -2 and m-calpain inh -310.
For O=C(CC(C(=O)O)c1c[nH]c2ccccc12)c1ccccc1 (stereo not drawn) the results were Mcl1-Noxa inh 22, Mcl1-Bid inh 82*, Bim-Mcl-1 -2, Biofilm kill mix 0, Arbovirus anti -4 and m-calpain inh 18.
`Cc1ccc(C)c(NS(=O)(=O)c2ccc3[nH]c(=O)[nH]c3c2)c1` gave Mcl1-Noxa inh 2, Mcl1-Bid inh -16, Biofilm kill mix 14 and m-calpain inh -23.
`COc1ccc(C)cc1-n1nnnc1SCC(=O)NC(=O)NCc1ccco1` gave Mcl1-Noxa inh 62*, Mcl1-Bid inh 42, Bim-Mcl-1 -2, Arbovirus anti 15 and m-calpain inh -58.
For O=[N+]([O-])c1ccc2nc(-c3ccc(OC(F)F)cc3)cn2c1 the results were Mcl1-Noxa inh -18, Mcl1-Bid inh -14, Bim-Mcl-1 -2, Biofilm kill mix 6, Arbovirus anti -11 and m-calpain inh -70.
CN(C)/C=C(\c1cnc(Cl)s1)S(=O)(=O)c1ccccc1 was read as Mcl1-Noxa inh -9, Mcl1-Bid inh -18, Bim-Mcl-1 -1, Biofilm kill mix 10, Arbovirus anti 1 and m-calpain inh 17.
`CC(C)NS(=O)(=O)c1ccc(CCC(=O)Nc2ccc3c(c2)OCO3)cc1` gave Mcl1-Noxa inh 9, Mcl1-Bid inh -22, Bim-Mcl-1 -3, Arbovirus anti -3 and m-calpain inh 7.
For COC(=O)C1=C(C)Nc2nc(SCc3ccccc3)[nH]c(=O)c2C1c1cccs1 (stereo not drawn) the results were Mcl1-Noxa inh -1, Mcl1-Bid inh 1, Bim-Mcl-1 -1, Biofilm kill mix 16, Arbovirus anti 4 and m-calpain inh 0.
Screening Cc1ccc(C(=O)COC(=O)CNC(=O)c2ccc(N3C(=O)c4ccccc4C3=O)cc2)cc1C returned Mcl1-Noxa inh 83*, Mcl1-Bid inh 17, Bim-Mcl-1 -6, Biofilm kill mix 21, Arbovirus anti -3 and m-calpain inh -3.
For N/C(=N\OC(=O)/C=C/c1ccccc1Cl)c1ccncc1 the results were Mcl1-Noxa inh 4, Mcl1-Bid inh -25, Bim-Mcl-1 0, Biofilm kill mix 17, Arbovirus anti 1 and m-calpain inh 14.
For Cc1cc(C)c(NC(=O)Cn2cc3c(n2)CCCC3)c(C)c1 the results were Mcl1-Noxa inh -7, Mcl1-Bid inh -15, Bim-Mcl-1 -5, Arbovirus anti -1 and m-calpain inh 69*.
COCc1cc(CN2CCCC(CNC(=O)c3ccc(F)cc3)C2)ccc1OC (stereo not drawn) was read as Mcl1-Noxa inh -3, Mcl1-Bid inh -29, Bim-Mcl-1 40*, Biofilm kill mix 1, Arbovirus anti 4 and m-calpain inh -2.
For CCCn1nc(C(=O)Nc2ccc(S(=O)(=O)Nc3nccs3)cc2)c2ccccc2c1=O the results were Mcl1-Noxa inh 51*, Mcl1-Bid inh -35, Bim-Mcl-1 -1, Arbovirus anti -4 and m-calpain inh -32.
CCc1cc(C(=O)O)c(NC(=O)/C=C/c2ccc(OC)cc2)s1 was read as Mcl1-Noxa inh 43, Mcl1-Bid inh -34, Biofilm kill mix 20 and m-calpain inh 30.
For O=[N+]([O-])c1ccccc1NC(=S)N/N=C/c1ccc(O)c(O)c1 the results were Mcl1-Noxa inh 55*, Mcl1-Bid inh -97, Bim-Mcl-1 0, Biofilm kill mix 3, Arbovirus anti -11 and m-calpain inh 10.
Screening COc1cc(C(=O)Nc2nc(-c3ccc(F)cc3)cs2)ccc1OCC(=O)N1CCOCC1 returned Mcl1-Noxa inh 18, Mcl1-Bid inh -25, Bim-Mcl-1 -4, Biofilm kill mix 15, Arbovirus anti 83* and m-calpain inh -48.
Screening COCCCNC(=O)c1ccccc1Oc1ccccc1 returned Mcl1-Noxa inh 0, Mcl1-Bid inh -21, Bim-Mcl-1 0, Arbovirus anti -4 and m-calpain inh -32.
For O=C(O)CCn1cc(/C=C2\SC(=S)NC2=O)c(-c2ccccc2)n1 the results were Mcl1-Noxa inh 15, Mcl1-Bid inh -52, Bim-Mcl-1 -2, Biofilm kill mix 9, Arbovirus anti 4 and m-calpain inh 20.
N#C/C(=C/c1ccccc1)c1nn(CCO)c(N)c1C#N was read as Mcl1-Noxa inh 38, Mcl1-Bid inh -1, Bim-Mcl-1 0, Arbovirus anti -3 and m-calpain inh -32.
For COc1ccc(NC(=O)Cn2cc(C(=O)c3ccco3)c3ccccc32)cc1 the results were Mcl1-Noxa inh 10, Mcl1-Bid inh 4, Bim-Mcl-1 -1, Arbovirus anti -17 and m-calpain inh 4.
`CSc1ccc(CN2C(=O)NC3(CCCCCCC3)C2=O)cc1` gave Mcl1-Noxa inh -2, Mcl1-Bid inh -22, Bim-Mcl-1 0, Biofilm kill mix 4, Arbovirus anti 15 and m-calpain inh 29.
For Cc1cccc(NS(=O)(=O)c2cc(C(=O)N3CCOCC3)ccc2Cl)c1 the results were Mcl1-Noxa inh 8, Mcl1-Bid inh 1, Bim-Mcl-1 -1, Biofilm kill mix 15, Arbovirus anti 1 and m-calpain inh 21.
Screening CN1CCN(c2ccc(Cl)cc2NC(=O)c2ccc(S(=O)(=O)N3CCCCCC3)cc2)CC1 returned Mcl1-Noxa inh 74*, Mcl1-Bid inh -45, Bim-Mcl-1 0, Arbovirus anti 2 and m-calpain inh -123.
Screening CC1(C)NC(=O)N(CC(=O)OCC(=O)Nc2cccc(S(N)(=O)=O)c2)C1=O returned Mcl1-Noxa inh 10, Mcl1-Bid inh -12, Bim-Mcl-1 0, Biofilm kill mix 16, Arbovirus anti 15 and m-calpain inh -25.
Screening COc1ccc(CCn2c(=S)[nH]c3cc(C(=O)NCc4ccco4)ccc3c2=O)cc1OC returned Mcl1-Noxa inh 8, Mcl1-Bid inh 52*, Bim-Mcl-1 -3, Arbovirus anti -3 and m-calpain inh -106.
For CCCCCCC(=O)N/N=C(\C)Cc1ccccc1 the results were Mcl1-Noxa inh 70*, Mcl1-Bid inh -14, Bim-Mcl-1 -3, Biofilm kill mix 16, Arbovirus anti 6 and m-calpain inh 22.
Screening CN1CCN(C(=S)NC(=O)c2ccc(Cl)cc2)CC1 returned Mcl1-Noxa inh 68*, Mcl1-Bid inh -33, Bim-Mcl-1 -2, Biofilm kill mix 31, Arbovirus anti 81* and m-calpain inh -71.
`O=C(c1ccc([N+](=O)[O-])cc1)N1CCC(Cc2ccccc2)CC1` gave Mcl1-Noxa inh 8, Mcl1-Bid inh 5, Bim-Mcl-1 0, Biofilm kill mix 14, Arbovirus anti 0 and m-calpain inh 10.
